Tests used:
[1] = Embryotoxicity in fertilized chicken embryo at 2.5 nmol/egg; format: toxicity, Gallus gallus
Gallus gallus = organism: Gallus gallus; assay: Antiangiogenesis activity against fertilized chicken egg chorioallantoic membrane assessed as inhibition of neovascularization at 2.5 nmol/egg by CAM vessel development assay relative to control; format: functional, tissue-based
Summary of the method: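 Fertilized chicken eggs incubated at 37 °C, 80–90% relative humidity. Day 3: window opened after removing 2 ml albumin. Day 5: sample loaded on a quarter-size coverslip placed on the CAM of each embryo, 2.5 nmol/egg. Scored as positive eggs out of 10 tested, graded inhibition effect, and % inhibition of vessel development relative to control.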

SMILES	Activity [1]	inhibition (Gallus gallus) [%]
C[C@H]1[C@@H](CCCOC(=O)CCCC[C@H](C)O[C@@H]2O[C@@H](C)[C@H](O)C[C@H]2O)O[C@@H]2O[C@@]3(C)CC[C@H]4[C@H](C)CC[C@@H]1[C@@]24OO3	Toxic	60
C[C@H]1[C@@H](CC(=O)OCCCCC[C@@H](C)O[C@@H]2O[C@@H](C)[C@H](O)C[C@H]2O)O[C@@H]2O[C@@]3(C)CC[C@H]4[C@H](C)CC[C@@H]1[C@@]24OO3	Non-toxic	100
C[C@H]1[C@@H](OC(=O)CCCC[C@H](C)O[C@@H]2O[C@@H](C)[C@H](O)C[C@H]2O)O[C@@H]2O[C@@]3(C)CC[C@H]4[C@H](C)CC[C@@H]1[C@@]24OO3	Toxic	50
C[C@H]1[C@@H](CC(=O)OCCCCC[C@@H](C)O[C@@H]2O[C@@H](C)[C@H](OCc3ccccc3)C[C@H]2OCc2ccccc2)O[C@@H]2O[C@@]3(C)CC[C@H]4[C@H](C)CC[C@@H]1[C@@]24OO3	Toxic	50
C[C@H](CCCCC(=O)O)O[C@@H]1O[C@@H](C)[C@H](O)C[C@H]1O [DAUMONE]	Non-toxic	70
C[C@H]1[C@@H](OC(=O)CCCC[C@H](C)O[C@@H]2O[C@@H](C)[C@H](OC(=O)c3ccccc3)C[C@H]2OC(=O)c2ccccc2)O[C@@H]2O[C@@]3(C)CC[C@H]4[C@H](C)CC[C@@H]1[C@@]24OO3	Toxic	10
C[C@H]1[C@@H](CCCOC(=O)CCCC[C@H](C)O[C@@H]2O[C@@H](C)[C@H](OC(=O)c3ccccc3)C[C@H]2OC(=O)c2ccccc2)O[C@@H]2O[C@@]3(C)CC[C@H]4[C@H](C)CC[C@@H]1[C@@]24OO3	Non-toxic	80
C=CCCCC[C@@H](C)O[C@@H]1O[C@@H](C)[C@H](O)C[C@H]1OC(=O)C[C@H]1O[C@@H]2O[C@@]3(C)CC[C@H]4[C@H](C)CC[C@@H]([C@H]1C)[C@@]24OO3	50%	50
C=CCCCC[C@@H](C)O[C@@H]1O[C@@H](C)[C@H](OC(=O)C[C@H]2O[C@@H]3O[C@@]4(C)CC[C@H]5[C@H](C)CC[C@@H]([C@H]2C)[C@@]35OO4)C[C@H]1O	Toxic	70
C[C@@H]1CC[C@H]2[C@@H](C)C(=O)O[C@@H]3O[C@@]4(C)CC[C@@H]1[C@]32OO4 [ARTEMISININ]	Non-toxic	30
CO[C@@H]1[C@H](OC(=O)/C=C/C=C/C=C/C=C/C(=O)O)CC[C@]2(CO2)[C@H]1[C@@]1(C)O[C@@H]1CC=C(C)C [FUMAGILLIN]	Toxic	40
C[C@H]1[C@@H](CCOC(=O)CCCC[C@H](C)O[C@@H]2O[C@@H](C)[C@H](O)C[C@H]2O)O[C@@H]2O[C@@]3(C)CC[C@H]4[C@H](C)CC[C@@H]1[C@@]24OO3	Toxic	60
O=C1CC[C@H](N2C(=O)c3ccccc3C2=O)C(=O)N1	Toxic	40
C[C@H]1[C@@H](CCOC(=O)CCCC[C@H](C)O[C@@H]2O[C@@H](C)[C@H](OC(=O)c3ccccc3)C[C@H]2OC(=O)c2ccccc2)O[C@@H]2O[C@@]3(C)CC[C@H]4[C@H](C)CC[C@@H]1[C@@]24OO3	Toxic	60
C[C@H]1[C@@H](CC(=O)O[C@@H]2C[C@@H](O)[C@H](C)O[C@H]2O[C@H](C)CCCCCO)O[C@@H]2O[C@@]3(C)CC[C@H]4[C@H](C)CC[C@@H]1[C@@]24OO3	Non-toxic	50

From ChEMBL document CHEMBL1800053, “Concise synthesis and antiangiogenic activity of artemisinin-glycolipid hybrids on chorioallantoic membranes” (Bioorg Med Chem Lett, 2010)
